Publication PMC3862411 (International Journal for Parasitology, Drugs and Drug …, 2012)
Where “and” joins values, the source holds several entries; their conditions need not be identical. Equal entries are not always repeated. Marks after values point to notes of the source that are not given here.

How the values were obtained:
[1] = tested on: Trichostrongylus colubriformis; assay: Adult nematode worm counts and efficacy 14 days post-treatment; format: in vivo; details: small intestine, 14 days post-administration, IR 0.2 mg/kg
Method in brief: (§1)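 Romney Marsh lambs (27.2 ± 4.48 kg), naturally infected with resistant GI nematodes and grazing lucerne/clover pasture, got a single intraruminal dose of test compound at 0.2 mg/kg. Six treated and six untreated lambs were killed by captive bolt at day 14. Abomasal, small and large intestinal contents were counted by WAAVP guidelines. Geometric mean worm burdens gave % efficacy, treated versus untreated.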

[2] = tested on: resistant GI nematodes; assay: Faecal egg count reduction test; format: in vivo, GI nematodes in lambs; details: IR 0.2 mg/kg; for FECRT: 14 days post-treatment vs untreated control; for Mean epg (range), arithmetic mean of eggs per gram of faeces: Day 14 post-treatment
Method in brief: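 Faeces were sampled at day −1 and day 14 after a single intraruminal 0.2 mg/kg dose to naturally infected lambs. Eggs per gram were counted by modified McMaster. FECRT compared arithmetic mean epg of treated versus untreated controls at day 14, with 95% confidence limits per Coles. Counts were compared by Kruskal–Wallis.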

[3] = tested on: Nematodirus spp.; assay: Adult nematode worm counts and efficacy 14 days post-treatment; format: in vivo; details: small intestine, 14 days post-administration, IR 0.2 mg/kg
Method in brief: as §1

[4] = tested on: Haemonchus spp.; assay: as above; format: in vivo; details: abomasum, 14 days post-administration, IR 0.2 mg/kg
Method in brief: as §1

[5] = tested on: Cooperia spp.; assay: as above; format: in vivo; details: small intestine, 14 days post-administration, IR 0.2 mg/kg
Method in brief: as §1

[6] = tested on: Trichostrongylus axei; assay: as above; format: in vivo; details: abomasum, 14 days post-administration, IR 0.2 mg/kg
Method in brief: as §1

[7] = tested on: Trichuris spp.; assay: as above; format: in vivo; details: large intestine, 14 days post-administration, IR 0.2 mg/kg
Method in brief: as §1

[8] = tested on: Teladorsagia spp.; assay: as above; format: in vivo; details: abomasum, 14 days post-administration, IR 0.2 mg/kg
Method in brief: as §1

[9] = Drug concentrations in GI contents and mucosal tissues; format: in vivo, lambs; details: for Drug concentration, abomasal mucosa / Drug concentration, intestinal mucosa: IR 0.2 mg/kg, lambs
Method in brief: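 After intraruminal 0.2 mg/kg test compound, four infected lambs per time point were killed at 0.5, 1 and 2 days. Abomasal and cranial jejunum contents and mucosal tissue were sampled, stored at −20 °C and assayed by validated fluorescence HPLC (C18, 30 °C, ex 365/em 475 nm). Values are in ng/g, mean ± SD, n = 4.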

[10] = format: in vivo, lambs; details: for AUC: area under the concentration vs time curve extrapolated to infinity / Cmax: peak plasma concentration / Tmax: time to peak plasma concentration / t 1/2 el: elimination half-life: mean ± SD, n = 6
Method in brief: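 Six infected lambs per group got test compound intraruminally at 0.2 mg/kg. Heparinized jugular blood was taken before and at 0, 3, 6, 9 h and 1–13 days, spun at 2000g for 20 min, and plasma assayed by fluorescence HPLC. Non-compartmental analysis: Cmax observed; AUC by trapezoidal rule extrapolated to infinity; t½ = ln2/λz; MRT from AUMC/AUC. Mean ± SD; ANOVA or Kruskal–Wallis.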

[11] = tested on: resistant Haemonchus contortus; format: in vivo; details: for Total mass of H. contortus specimens recovered: day 1 and 2 post-treatment, IR 0.2 mg/kg
Method in brief: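 Infected lambs got test compound intraruminally at 0.2 mg/kg, four killed at 0.5, 1 and 2 days. The total H. contortus mass from abomasal contents was washed in 4 °C saline, blotted, weighed and frozen at −20 °C. Drug was measured by fluorescence HPLC (C18, 0.2% acetic acid/methanol/acetonitrile 1.6/60/38.4, 1.5 ml/min, 30 °C, ex 365/em 475 nm). n = 4.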

[12] = tested on: mammalian P-gp; details: in vitro; ref Lespine et al., 2007; cited from earlier work
[13] = sheep (lambs), abomasal mucosa, other: intraruminal, 0.2 mg/kg
[14] = sheep, plasma, other: intraruminal, 0.2 mg/kg

Compound | Efficacy, Trichostrongylus colubriformis [1] [%] | Worm counts (geometric mean), Trichostrongylus colubriformis [1] | FECRT [2] | Mean epg (range), arithmetic mean of eggs per gram of faeces [2] | Efficacy, Nematodirus spp. [3] [%] | Worm counts (geometric mean), Nematodirus spp. [3] | Efficacy, Haemonchus spp. (H. contortus) [4] [%] | Worm counts (geometric mean), Haemonchus spp. [4] | Efficacy, Cooperia spp. [5] [%] | Worm counts (geometric mean), Cooperia spp. [5] | Efficacy, Trichostrongylus axei [6] [%] | Worm counts (geometric mean), Trichostrongylus axei [6] | Efficacy, Trichuris spp. [7] [%] | Worm counts (geometric mean), Trichuris spp. [7] | Efficacy, Teladorsagia spp. [8] [%] | Worm counts (geometric mean), Teladorsagia spp. [8] | Drug concentration, abomasal mucosa ([9]; 0.5 days post-treatment) | Time up to which drug was detected in plasma ([10]; lambs, IR 0.2 mg/kg) | AUC: area under the concentration vs time curve extrapolated to infinity ([10]; lambs, IR 0.2 mg/kg, plasma) | Total mass of H. contortus specimens recovered [11] [g] | also measured
CC[C@H](C)[C@H]1O[C@]2(CC[C@@H]1C)C[C@@H]1C[C@@H](C/C=C(\C)[C@@H](O[C@H]3C[C@H](OC)[C@@H](O[C@H]4C[C@H](OC)[C@@H](O)[C@H](C)O4)[C@H](C)O3)[C@@H](C)/C=C/C=C3\CO[C@@H]4[C@H](O)C(C)=C[C@@H](C(=O)O1)[C@]34O)O2 [IVM, ivermectin] | 99.3 | 6.28 | 0% | 4620^a (1860–12480) | 99.5 | 4.87 | 20.1 | 1021 | 98.2 | 3.08 | 100 | 0 | 100 | 0 | 99.7 | 5 | 76.5 ± 9.83^a ng/g | up to 8 days post-treatment | 23.6 ± 7.63^a ng d/ml | 1.02 to 1.38 | Drug concentration, intestinal mucosa ([9]; 0.5 days post-treatment): 198 ± 55.7^a ng/g; Drug concentration, abomasal mucosa ([9]; 1 day post-treatment): 58.2 ± 8.75^a ng/g; Drug concentration, intestinal mucosa ([9]; 1 day post-treatment): 117 ± 26.8^a ng/g; Drug concentration, abomasal mucosa ([9]; 2 days post-treatment): 42.6 ± 4.53^a ng/g; Drug concentration, intestinal mucosa ([9]; 2 days post-treatment): 128 ± 51.4^a ng/g; Cmax: peak plasma concentration ([10]; lambs, IR 0.2 mg/kg, plasma): 9.02 ± 1.47^b ng/ml; Tmax: time to peak plasma concentration ([10]; lambs, IR 0.2 mg/kg, plasma): 1.06 ± 0.52^a days; t 1/2 el: elimination half-life ([10]; lambs, IR 0.2 mg/kg, plasma): 1.15 ± 0.30^a days
abamectin [ABM] | 100 | 0 | 0% | 4460^a (1200–6000) | 99.8 | 2.32 | 39.7 | 769 | 100 | 0 | 100 | 0 | 100 | 0 | 100 | 0 | 76.8 ± 11.6^a ng/g | up to 8 days post-treatment | 34.8 ± 11.3^a ng d/ml | 1.13 to 1.50 | Drug concentration, intestinal mucosa ([9]; 0.5 days post-treatment): 203 ± 11.5^a ng/g; Drug concentration, abomasal mucosa ([9]; 1 day post-treatment): 78 ± 24.2^a ng/g; Drug concentration, intestinal mucosa ([9]; 1 day post-treatment): 152 ± 12.4^a ng/g; Drug concentration, abomasal mucosa ([9]; 2 days post-treatment): 64.6 ± 45.4^ab ng/g; Drug concentration, intestinal mucosa ([9]; 2 days post-treatment): 118 ± 85.9^a ng/g; Cmax: peak plasma concentration ([10]; lambs, IR 0.2 mg/kg, plasma): 13.6 ± 2.64^a ng/ml; Tmax: time to peak plasma concentration ([10]; lambs, IR 0.2 mg/kg, plasma): 0.90 ± 0.26^a days; t 1/2 el: elimination half-life ([10]; lambs, IR 0.2 mg/kg, plasma): 1.10 ± 0.25^a days
CO/N=C1\C[C@]2(C[C@@H]3C[C@@H](C/C=C(\C)C[C@@H](C)/C=C/C=C4\CO[C@@H]5[C@H](O)C(C)=C[C@@H](C(=O)O3)[C@]45O)O2)O[C@H](/C(C)=C/C(C)C)[C@H]1C [MXD, moxidectin] | 100 | 0 | 86% and 86.8% | 570^b (240–960) | 100 | 0 | 89.6 | 133 | 100 | 0 | 100 | 0 | 100 | 0 | 100 | 0 | – | ≤ 13 days post-treatment | 29.5 ± 3.87^a ng d/ml | 0.13 to 0.14 | Affinity by mammalian P-gp compared to avermectin-type compounds [12]: lower affinity; Concentrations in GI contents and mucosal tissues compared to IVM and ABM ([9]; 2 days post-treatment): significantly lower; concentration at 0.5 days [9, 13]: 65.5 ± 9.74 ng/g; concentration at 1 day [9, 13]: 48.3 ± 12.7 ng/g; concentration at 2 days [9, 13]: 30.1 ± 5.8 ng/g; Plasma mean residence time (MRT) compared to ABM and IVM ([10]; lambs, IR 0.2 mg/kg): significant longer; Cmax [10, 14]: 11.3 ± 2.87 ng/mL; Tmax [10, 14]: 13 h; half-life [10, 14]: 113 h; Drug concentrations recovered within adult H. contortus compared to ABM and IVM ([11]; day 2 post-treatment): lower
